Bioassay records from PubChem BioAssay.
T cruzi inh: T. cruzi replication inhibition; 300,000 tested, 1.4% active; T. cruzi beta-gal in NIH3T3, luminescence, 90 h; inhibition, % (no concentration beside the values);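 active = mean inhibition across valid replicates above about 55%, limit read from the data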;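 also: signal also drops with host cell toxicity which is not excluded here; 0% = plate median of DMSO wells and 100% = zero luminescence signal; higher percent means less beta-gal luminescence so fewer parasites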
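System – NIH/3T3 host cells with β-galactosidase reporter T. cruzi · Doses – single 50 nL compound addition per well in DMSO · Reagent – 5000 T. cruzi trypomastigotes/well · Medium – Low-serum DMEM with 2% FBS · Timing – ≥90 h infection period, 3 h prior cell attachment · Evaluation – parasite load inhibition, % · Technique – GalScreen luminescence, 60 min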
Dynein cargo inh: blocks dynein driven cargo transport along microtubules. 3617.4 mouse cells, GR-EGFP nuclear translocation imaging; test concentration mostly 20 µM; stimulated with dexamethasone, 1 µM; active compounds read low. z-score, hits read low. 220,000 tested, 0.47% active. AID 1381;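 active = plate z-score of nuclear minus cytoplasmic receptor signal below a set negative limit, without overly bright fluorescence or cell loss, cut at about -3.5 in these data, passing the limit was not always enough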;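 also: z-score of nuclear minus cytoplasmic ring GR-EGFP intensity difference per well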
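medium = tetracycline-free induction medium containing charcoal-stripped FBS | probe or stimulus = dexamethasone, 1.0 µM final | timing = 48 h induction, then 1 h compound, then 30 min agonist, 37 °C | detection = automated 10x imaging of fixed Hoechst-stained cells | read-out basis = nuclear versus cytoplasmic GR-EGFP signal, averaged per well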
L major viab: inhibitors of Leishmania major promastigote growth. inhibition, % at 10 µM. Leishmania major promastigotes, resazurin fluorescence viability. 200,000 tested, 9% active. AID 1063; in the data active = inhibition above about 50%;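 also: promastigotes grown with compound for 44 hours at 28 °C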
XBP1 UPR activ: adaptive UPR (XBP1) activation; activation, % at 20 µM; CHO-XBP1 luciferase reporter, IRE1-XBP1 UPR activation, luminescence; percent of tunicamycin response, DMSO as zero; 330,000 tested, 0.33% active; AID 463104;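 active = versus positive control, 20 µM dose yields 30% or more activation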;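 also: 100% = tunicamycin at 10 µg/mL and 0% = DMSO only wells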
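incubation = overnight seeding at 37 °C, 6 h compound treatment at 37 °C | assay system = CHO-XBP1 cells stably carrying IRE1-XBP1-driven luciferase reporter | input = 1000 cells per well | detection = luciferase luminescence | dosing = single point, 20 µM final compound, 1% DMSO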
CHOP inh: CHOP inhibition in unfolded protein response | AID 2732 | 220,000 tested, 3.8% active | inhibition, % at 10 µM | CHO-K1 CHOP-promoter luciferase, tunicamycin-induced, 15-18 h;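 active = compounds that reduced the stress-induced luciferase reporter signal by more than about 70% of percent inhibition, limit read from the data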;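 also: 0% = tunicamycin plus vehicle and 100% = wells without tunicamycin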
UPR CHOP act: apoptotic UPR (CHOP) activation; CHO-CHOP luciferase reporter, luminescence; percent of tunicamycin response over DMSO baseline; activation, % at 10 µM; 330,000 tested, 0.34% active; AID 449763;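 active = at 10 µM dose, activation of 40% or more, normalized to positive control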;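 also: 100% = tunicamycin at 10 µg/mL and 0% = DMSO alone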
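assay system = CHO CHOP reporter cells | amount = 500 CHO-CHOP cells per well | buffer or medium = F12 with 10% FBS | incubation = 16-18 h cell attachment, then 6 h compound exposure, 37 °C | detection = luminescence read with Steady-Glo | read-out = percent activation relative to tunicamycin control | controls = tunicamycin high control, DMSO low control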
Lmaj promast 1uM: L. major promastigote growth inhibition, 1 uM repeat; inhibition, % at 1 µM; 1,100 tested, 13% active; resazurin fluorescence, 48 h; shares compounds with L major viab;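 active = inhibition above about 50% in both repeat tests, limit read from the data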
Dynein inh conf: dynein cargo transport inhibition, confirmation. shares compounds with Dynein cargo inh. 3617.4 GR-EGFP nuclear translocation imaging, dexamethasone-induced. calls only at 20 µM. 1,000 tested, 69% active;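 active = inhibition of receptor movement into the nucleus at or above a set limit in both runs, with normal cell brightness and cell count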;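 also: dexamethasone at 1 µM final in well for 30 min; nuclear minus cytoplasmic GR-EGFP mean intensity difference in channel 2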
CHOP confirm: confirmation of CHOP induction inhibitors | 2,100 tested, 45% active | shares compounds with CHOP inh | inhibition, % at 10 µM | CHO-CHOP promoter luciferase reporter, tunicamycin-induced, luminescence;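 active = mean of three repeat readings of reporter signal inhibition above a set limit, cut at about 70% in these data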;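 also: 0% = tunicamycin plus vehicle and 100% = wells lacking tunicamycin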
CHOP UPR conf: confirmation of apoptotic unfolded protein response (CHOP) activators | shares compounds with UPR CHOP act | CHO-CHOP cells, CHOP-luciferase reporter luminescence; percent of tunicamycin response, DMSO as zero | activation, % at 10 µM | 1,000 tested, 64% active | AID 463112; in the data active = activation above about 33%;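 also: 0% = DMSO wells and 100% = tunicamycin 10 µg/mL wells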
* marks the source's active call; other numbers are inactive results; i = inactive; / = no result shown; + = active, no number. The sample as a whole holds a higher share of hits than the screen did.

SMILES	T cruzi inh	Dynein cargo inh	L major viab	XBP1 UPR activ	CHOP inh	UPR CHOP act	Lmaj promast 1uM	CHOP confirm	others
COCc1ccccc1C1=CC(=O)C[C@H](c2ccc(OC)cc2)C1	/	/	/	-3	/	-2	/	/
COc1ccc(NC(=O)/C(Cl)=C(/Cl)S(=O)Cc2ccccc2Cl)cn1 (stereo unspecified)	/	-5*	101*	-7	110*	-11	100*	120*
CCCCCCCCCCCCCCCCn1cc[n+](C)c1	67*	0.88	101*	3	81*	23	99*	115*
Cc1ccc(-c2csc3ncnc(Sc4nnc(CN5CCCCCC5=O)o4)c23)cc1	-66	-3.8*	99*	-6	/	82*	4	/	Dynein inh conf=+;CHOP UPR conf=80*
CCN(CC(O)Cn1c2ccccc2c2ccccc21)S(=O)(=O)c1ccc(C)cc1 (stereo unspecified)	54	-0.75	100*	-2	99*	1	-10	35
CC(C)c1ccc(CN2CCC(Oc3ccc(C(=O)N4CCCC4)cc3)CC2)cc1	35	/	/	-4	/	0	/	/
c1cc2c(cc1C1CCCCC1)c1c3n2CCCNC3CCC1 (stereo unspecified)	22	-5.8	100*	8	/	32	17	-44
COc1ccccc1N1CCN(CC(=O)Nc2nc(C)c(C(=O)N(C)C)s2)CC1	-11	/	/	-2	/	-2	/	/
CCn1c(SCC(=O)N2CCOCC2)nc2oc3c(Cl)cc(Cl)cc3c(=O)c2c1=O	-17	-3.5*	72*	-1	-66	18	8	/	Dynein inh conf=+
Cc1cccc(OCCn2c(NC(=O)c3ccco3)nc3ccccc32)c1	60*	-0.9	97*	7	104*	1	87*	-12
O=S(=O)(CCSc1nc2ccccc2s1)c1nc2ccccc2s1	29	-0.55	100*	-4	5	108*	54*	/	CHOP UPR conf=154*
COc1ccc(Cl)cc1NS(=O)(=O)c1c(C)[nH]c(=O)[nH]c1=O	-11	/	/	-1	/	-1	/	/
Cc1noc2ncnc(Sc3ccc(Br)cc3)c12	62*	-1.4	67*	-11	13	229*	32	/	CHOP UPR conf=124*
Cn1c(=O)c2c(ncn2CC(=O)Nc2nc(-c3ccccc3Cl)cs2)n(C)c1=O	-17	-1.2	-5	0	19	-1	/	/
CCOc1ccc(Cn2c3ccc(OC)cc3c3nc4ccccc4nc32)cc1	/	-0.84	54*	/	106*	/	-6	-5
CCc1ccc(NS(=O)(=O)c2cccs2)cc1	11	-4.1	-4	2	4	0	/	/	Dynein inh conf=i
O=C(N/N=C/c1cc([N+](=O)[O-])ccc1O)Nc1ccccc1	-7	-0.63	-8	-1	42	0	/	/
Cc1ccc(S(=O)(=O)/N=C(\CCl)N2CCOCC2)cc1	-14	-3.8*	87*	/	-95	/	49	/	Dynein inh conf=+
CC(=O)N1CCCc2cc(S(=O)(=O)Nc3ccccc3C)ccc21	6	/	/	-3	/	0	/	/
CCSC1=N/C(=C\c2ccc(C)s2)C(=O)S1	3	-0.13	83*	0	60	-1	-16	/
CCC(CC)=NNc1cccc([N+](=O)[O-])c1	4	-0.58	-6	-2	5	-1	/	/
